Each structure is given as a SMILES string.

This data set is described as follows: Toxicity liver stage against HepG2, at 10uM. The class given is cell-based. Set-up: test concentration 10 uM, cell line HepG2-A16-CD81EGFP. The settings on record: human, HepG2-A16-CD81EGFP cells; read-out: INHIBITION
The gist of the method:
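Uninfected HepG2-A16-CD81EGFP cells, 3 × 10^3 per well, 1536-well, plated on prespotted compound at 10 μM final, parasite-free screening media added to match infected plates; puromycin 10 μM positive, DMSO 0.5% negative; run in parallel with 48 h PbLuc assay at 37 °C, 5% CO2; viability by CellTiter-Glo luminescence, normalized to controls.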
Consider `COCCN1CCc2ccccc2NCCC1=O`, for which the cytotoxicity at 10 µM is -2.51%. Regarding `Cc1cc(C)n(CCN2CCN(C(=O)c3cc4ccccc4o3)CC2)n1`, the cytotoxicity at 10 µM was -3.97%. With `Cc1oncc1C(=O)N1CC[C@H]2[C@H](CO[C@@H]2CNS(C)(=O)=O)C1`, the cytotoxicity at 10 µM came to 0.0508%. As to `O=C(CSc1nc2c(cnn2CCO)c(=O)[nH]1)N1CCCCCC1`, the cytotoxicity at 10 µM was -15.4%. Take `CNC(=O)CS(=O)(=O)C1CCN(S(=O)(=O)C2CC2)CC1`: the cytotoxicity at 10 µM was -16.7%. Then `CCOCC(=O)N1C[C@@H]2COC[C@H](c3nc(C)no3)[C@@H]2C1`, with -11.1%. On to `CCn1nc(C)c2nc(C(C)C)nc(NC)c21`, for which the cytotoxicity at 10 µM is 7.19%. The figure for `COCCNC(=O)c1cc(C(C)C)nc(N2CCCC2)n1` is 5.03%; for `CC(C)C(=O)NCCCn1ncc2c(Cl)cccc21` it is -21.6%. The figure for `CC(C)N1CCCC1c1csc(N)n1` (configuration not stated) is 2.33%; for `Cc1ccc(CN2CCOC(c3cnccn3)C2)s1` (configuration not stated) it is -2.81%; for `C=Cn1ncc(CN2CCc3nc(-c4ccncc4)nc(O)c3C2)c1C` it is -4.45%. On to `CCCc1cc(C(=O)NC(c2ccccc2)c2n[nH]c(C)n2)[nH]n1` (configuration not stated), for which the cytotoxicity at 10 µM was 2.99%. The figure for `O=C(NCc1ccnc(OCC(F)(F)F)c1)NCC1CCOC1` (configuration not stated) is -3.22%; for `O=C(c1cc[nH]n1)N1CCN(C(c2ccccc2)C(F)(F)F)CC1` (configuration not stated) it is -6.36%. For `O=C1CC(C(=O)Nc2nnc(-c3ccoc3)[nH]2)c2ccccc2N1` (configuration not stated), the cytotoxicity at 10 µM amounted to 0.841%. Then `C(=C\c1ccccc1)/CNCC1CCc2nncn2C1` (configuration not stated), with 16.8%; and `CN1CCN(C)C(CNC(=O)N(C)Cc2ccccc2Cl)C1` (configuration not stated), with 0.339%. Then `CC(C)c1noc(CNc2ccccc2CC(=O)N(C)C)n1`, with -10.6%. Take `Cc1ccc(CNC(=O)c2ccc(=O)n(C)n2)c(OCC2CC2)c1`: the cytotoxicity at 10 µM is -5.92%. `CC(NC(=O)CCN1CCOC1=O)(c1ccccc1)c1ccccc1`: the cytotoxicity at 10 µM was -10%. For `COc1ncnc(N)c1CNCCc1ccc(-n2cccn2)cc1`, the cytotoxicity at 10 µM was -13.3%.

On to `COc1ccc(CN(C)C(=O)CN2CC(n3cc(C)cn3)C2)cc1F`, for which the cytotoxicity at 10 µM was 1.59%. Consider `O=C(OCCNc1ncccn1)c1ccc(Br)s1`, for which the cytotoxicity at 10 µM is -2.64%.

On to `O=C(c1ccoc1)N(Cc1cccnc1)C1CC1`, for which the cytotoxicity at 10 µM is -13.2%.

For the compound `Cc1noc(C(C)N2CCN(CCC(=O)N3CCOCC3)CC2)n1` (configuration not stated), the cytotoxicity at 10 µM was -0.0308%. The figure for `COCCOCCNC(=O)C(C)Oc1ccccc1C(F)(F)F` (configuration not stated) is 0.295%. The figure for `CC(NCCN1CCN(C(=O)C2CCCC2)CC1)c1cnn(C)c1` (configuration not stated) is -4.59%; for `Cc1ccc(CN(C(=O)C(C)S(C)(=O)=O)C2CC2)cc1C` (configuration not stated) it is 3.28%. With `CC1CCC(NC(=O)NCC(C)(C)CCS(C)(=O)=O)CC1` (configuration not stated), the cytotoxicity at 10 µM is 9.61%. Then `COc1c(C)cnc(CN2CCCC(c3noc(C4CC4)n3)C2)c1C` (configuration not stated), with -1.62%; and `Cc1ccc(S(=O)(=O)N(CC2CCOC2)C2CC2)cc1N(C)C` (configuration not stated), with -9.77%; and `COc1c(C(=O)N2CCC(COCc3ccccc3)C2)c(C)nn1C` (configuration not stated), with 7.39%. The figure for `CCCc1nnc(NC(=O)N2CCCC(NC(C)=O)C2)s1` (configuration not stated) is 5.41%; for `CSCCC(C)NC(=O)CCN1C(=O)CCc2cc(F)ccc21` (configuration not stated) it is 6.79%. Then `O=C1CCCN1C1CCN(S(=O)(=O)CCOc2ccc(F)cc2)CC1`, with 5.94%. Consider `CC(c1ccco1)N(C)Cc1cccc(C(=O)Nc2nccn2C)c1` (configuration not stated), for which the cytotoxicity at 10 µM was -7.33%. Then `Cc1ccccc1CC(=O)N1CCCn2cncc2C1`, with -1.1%; and `O=C(CN1CCOC1=O)N1CC[C@@H](c2ccc3ccccc3c2)[C@H](O)C1`, with 0.562%; and `COc1cccc(OCC2CCCN(C(=O)CCCn3cccn3)C2)c1` (configuration not stated), with 8.12%.

As to `CC(=O)c1cccc(C(=O)N2C[C@@H](CN3CCCCCC3)[C@@H](CO)C2)c1`, the cytotoxicity at 10 µM amounted to 3.32%.

Take `CCN(CC)C(=O)[C@@H]1C[C@H](n2cc(-c3cccc(OC)c3)nn2)CN1`: the cytotoxicity at 10 µM was 12.4%.

For `Cc1[nH]c2ccc(CNc3cc(C(N)=O)ccn3)cc2c1C`, the cytotoxicity at 10 µM was -4.73%. On to `Cc1ccc(C(N)=O)c(N2Cc3cnc(C(C)(C)C)nc3C2)n1`, for which the cytotoxicity at 10 µM was found to be 8.05%. The figure for `O=C(O)C1c2nc[nH]c2CCN1Cc1ccc(-c2ccccc2)s1` (configuration not stated) is -9.35%; for `CCOc1ccc(C(=O)N2Cc3cnc(CC(C)C)nc3C2)o1` it is 7.18%; for `Cc1cc(C)nc(N2CCCC(c3nccn3CCCN(C)C)C2)c1` (configuration not stated) it is -7.97%. Then `CCC(C)CN1CCC(n2cc(C3CCCC3)nn2)CC1` (configuration not stated), with -2.13%; and `COc1cccc(C(C(=O)O)N2CCSCC2)c1F` (configuration not stated), with -12.9%; and `Cc1noc(-c2ccc(N3CCN(Cc4ncccc4C)CC3)nc2)n1`, with -3.35%. `CCc1noc(CN(CC)C(=O)CC2C(=O)NCCN2CC=C(C)C)n1` (configuration not stated): the cytotoxicity at 10 µM came to 2.24%.

`CSCc1noc(CNC2CCCC(C)(C)C2)n1` (configuration not stated): the cytotoxicity at 10 µM is -0.268%. The figure for `CC(c1ccco1)N(C)Cc1cc2cc3c(cc2[nH]c1=O)OCO3` (configuration not stated) is 2.59%; for `CC(=O)N1C[C@@H](c2ccsc2)[C@@H]2CN(Cc3ccccc3)CC[C@@H]21` it is 6.76%.

Take `CC1CN(Cc2cccnc2)CCN1c1ccc2nncn2n1` (configuration not stated): the cytotoxicity at 10 µM was -11.1%. Consider `Cc1nn(C)c(C)c1CCC(=O)N1CCCC(n2cccn2)C1` (configuration not stated), for which the cytotoxicity at 10 µM is -6.69%.

Take `CCc1cnc(CN(C(C)=O)C2CCN(CCc3ccccc3)C2)o1` (configuration not stated): the cytotoxicity at 10 µM was -8.17%. In the case of `Cc1nnc2n1CCN(C(=O)CN(C)Cc1ccccc1)C2`, the cytotoxicity at 10 µM is -4.56%. The figure for `CC(=O)N1CCN(C(=O)c2csc(-c3ccc(C)cc3C)n2)CC1` is -18.8%; for `Cc1cnn(C2CCCN(C(=O)c3ccc(Cn4ccnc4)cc3)C2)c1` (configuration not stated) it is 2.54%; for `Cc1cc(C(=O)N2CCCC(n3cncn3)C2)nn1C` (configuration not stated) it is -0.776%. For the compound `COc1ccccc1CCNC(=O)N1CCC(n2cncn2)CC1`, the cytotoxicity at 10 µM came to 0.428%. For the compound `O=C1NCCN1C1CCN(Cc2nc(-c3ccoc3)no2)CC1`, the cytotoxicity at 10 µM is -9.06%.

Turning to `CN(C)c1cc(C(=O)N2CCN(S(C)(=O)=O)CC2)ccn1`, the cytotoxicity at 10 µM is -4.46%. For `CC(C)=CCN1CCOC(Cn2nc(C)cc2C)C1` (configuration not stated), the cytotoxicity at 10 µM was -9.93%.

Take `Cc1cccc2c1OCCC2NCc1c(C)nn(C)c1N(C)C` (configuration not stated): the cytotoxicity at 10 µM is -5.72%.

On to `Cc1cc(C)n2cc(CN3CCCC3Cn3nc(C)nc3C)nc2n1` (configuration not stated), for which the cytotoxicity at 10 µM is 4.91%.

Take `Cc1cnn(C2CCCN(C(=O)c3ccnc(N(C)C)c3)C2)c1` (configuration not stated): the cytotoxicity at 10 µM was 5.15%. The figure for `CCOc1ccc(Br)cc1C1CCCN1` (configuration not stated) is 5.01%; for `O=C(c1cccnc1)N1CCC2(CC1)COCCN(c1ncccn1)C2` it is 2.66%; for `c1csc(CN2CCO[C@H]3[C@H](OCCN4CCCC4)CC[C@@H]32)n1` it is -7.32%. On to `O=C(c1cnc2n1CCN(Cc1ccccc1)C2)N1CCCC1`, for which the cytotoxicity at 10 µM is -73.9%.

The values above are taken from ChEMBL document CHEMBL4513216, “Probing the Open Global Health Chemical Diversity Library for Multistage-Active Starting Points for Next-Generation Antimalarials” (ACS Infect Dis, 2020).
